# Assay results gathered from unrelated publications.
# Target: Receptor tyrosine-protein kinase erbB-2 (ERBB2, Homo sapiens, UniProt P04626)
SMILES,test,conditions,quantity,value
Cn1cc(-c2cc(F)cc(N3CCn4c(cc5c4CCCC5)C3=O)c2CO)cc(Nc2ccc(N3CCN(C4COC4)CC3)cn2)c1=O,"enzyme activity, inhibitor",0.1 µM,inhibition,7%
Cc1nn(C)cc1-c1nc2c(N3CCN(Cc4ccc(Cl)cc4)CC3)c(Cl)cnc2[nH]1,"binding, competition with immobilised ligand",1 µM,remaining binding,70%
C#Cc1n[nH]c2c(-c3cn([C@@H](C)c4ccccn4)c(=O)[nH]c3=O)cc(F)cc12,"enzyme activity, inhibitor",0.1 µM,inhibition,-0.7%
c1ccc(C(NCCNC(c2ccccc2)c2ccccc2)c2ccccc2)cc1,"enzyme activity, inhibitor",10 µM,inhibition,-7%
CC(C)(C)c1cc(C=C(C#N)C#N)cc(Br)c1O,"enzyme activity, inhibitor",0.5 µM,remaining activity,95.7%
Cn1cncc1[C@@](O)(COc1ccc(C#N)cc1-c1ccc(OC(F)(F)F)cc1)c1ccc(C#N)cc1,"cell-free assay, competition with immobilised ligand",1 µM,remaining binding,94%
COc1ncccc1-c1cnn2ccc(N3CCN(C(=O)OC(C)C)CC3)nc12,"binding, competition with immobilised ligand",1 µM,remaining binding,92%
C[C@H](C(=O)N[C@H]1COc2ccccc2[C@@H]1S(C)(=O)=O)c1ccc(F)cc1,"enzyme activity, inhibitor",10 µM,inhibition,0%
O=c1[nH]c2ccccc2n1C1CCN(Cc2ccc(-c3[nH]c4cc5ncnc5cc4nc3-c3ccccc3)cc2)CC1,cell-free assay,0.5 µM,remaining signal,88.9%
Cn1cc(-c2cccc(N3CCc4c(sc5c4CC(C)(C)C5)C3=O)c2CO)cc(Nc2ccncn2)c1=O,"enzyme activity, inhibitor",1 µM,inhibition,54%
COc1cc(Nc2ncc(F)c(Nc3ccc4c(n3)NC(=O)C(C)(C)O4)n2)cc(OC)c1OC,"binding, competition with immobilised ligand",10 µM,inhibition,70%
C#Cc1n[nH]c2c(-c3cn([C@@H](C)c4ccccc4)c(=O)[nH]c3=O)cc(F)cc12,"enzyme activity, inhibitor",0.1 µM,inhibition,-8.5%
Nc1ncc(-c2nc(N3CCOCC3)nc(N3CCOCC3)n2)c(C(F)F)n1,"binding, competition with immobilised ligand",10 µM,remaining binding,65%
N#CC1(c2ccccn2)CCN(Cc2cc(C(=O)O)c(=O)n3ccccc23)CC1,"cell-free assay, competition with immobilised ligand",1 µM,remaining binding,96%
